Experimental data from ChEMBL document CHEMBL3244139, “Antiarrhythmic activity of p-hydroxy-N-(2-diethylaminoethyl) benzamide (the p-hydroxy isostere of procainamide) in dogs and mice” (J Med Chem, 1977).
Activity calls are given as the source filed them. No cut-off for these calls is given here.

Assays:
Mus musculus [1] = assay: Antiarrhythmic activity in ip dosed ICR mouse assessed as protection against chloroform-induced ventricular fibrillation; assay type: functional; settings: Heart
In short: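 Male ICR mice, 28-35 days, mean 25 g, given drug ip, then after 10 min exposed to chloroform in a jar until breathing stopped. Protection meant no intermittent or continuous ventricular fibrillation at any point. Eight mice per dosage interval.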

Mus musculus [2] = assay: Antiarrhythmic activity in ICR mouse assessed as protection against chloroform-induced ventricular fibrillation at 233 to 240 mg/kg, ip; assay type: functional
In short: (§1)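 ICR male mice, 28-35 days old, average weight 25 g, dosed ip. After 10 min they were placed in a chloroform jar and anesthetized. A mouse counted as protected if no intermittent or continuous ventricular fibrillation appeared before breathing ceased. Definite fibrillation counted as unprotected even if it later changed rhythm. Eight mice per dose.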

Mus musculus [3] = assay: Antiarrhythmic activity in ICR mouse assessed as protection against chloroform-induced ventricular fibrillation at 100 mg/kg, ip; assay type: functional, organism-based; set-up: dose 100 mg/kg; settings: Heart; in short: as §1
Canis familiaris [4] = assay: Antiarrhythmic activity in aconitine-induced mongrel dog arrhythmic model assessed as mean arterial blood pressure measured at end of infusion at 59 +/- 25 mg/kg, iv (reference value: 70 +/- 8 mmHg); assay type: functional, Canis lupus familiaris, Artery
Canis familiaris [5] = assay: Antiarrhythmic activity in aconitine-induced mongrel dog arrhythmic model assessed as atrial rate at 59 +/- 25 mg/kg, iv after 16 +/- 10 mins from end of infusion; assay type: functional, Canis lupus familiaris, Heart
Canis familiaris [6] = assay: Antiarrhythmic activity in aconitine-induced mongrel dog arrhythmic model assessed as decrease in ventricular rate at 59 +/- 25 mg/kg, iv after 16 +/- 10 mins from end of infusion (reference value: 205 +/- 65 BPM); assay type: functional, Canis lupus familiaris, Heart
[7] = Antiarrhythmic activity in mongrel dog Purkinje fiber assessed as rate of phase 0 depolarization (dV/dt) at 5 ug/ml by Single Cell Potentials/electrophysiological technique (reference value: 439 +/- 47 V/s); assay type: functional, Canis lupus familiaris
[8] = Antiarrhythmic activity in mongrel dog Purkinje fiber assessed as rate of phase 0 depolarization (dV/dt) at 20 ug/ml by Single Cell Potentials/electrophysiological technique (reference value: 478 +/- 67 V/s); assay type: functional, Canis lupus familiaris
[9] = Antiarrhythmic activity in mongrel dog Purkinje fiber assessed as 50% repolarization time at 5 ug/ml by Single Cell Potentials/electrophysiological technique (reference value: 200 +/- 6 ms); assay type: functional, Canis lupus familiaris
[10] = Antiarrhythmic activity in mongrel dog Purkinje fiber assessed as 50% repolarization time at 20 ug/ml by Single Cell Potentials/electrophysiological technique (reference value: 236 +/- 9 ms); assay type: functional, Canis lupus familiaris
[11] = Antiarrhythmic activity in mongrel dog Purkinje fiber assessed as 90% repolarization time at 5 ug/ml by Single Cell Potentials/electrophysiological technique (reference value: 282 +/- 8 ms); assay type: functional, Canis lupus familiaris
[12] = Antiarrhythmic activity in mongrel dog Purkinje fiber assessed as 90% repolarization time at 20 ug/ml by Single Cell Potentials/electrophysiological technique (reference value: 302 +/- 12 ms); assay type: functional, Canis lupus familiaris
[13] = Antiarrhythmic activity in mongrel dog Purkinje fiber assessed as spontaneous intrinsic rate at 5 ug/ml by Single Cell Potentials/electrophysiological technique (reference value: 19 +/- 4 BPM); assay type: functional, Canis lupus familiaris
[14] = Antiarrhythmic activity in mongrel dog Purkinje fiber assessed as spontaneous intrinsic rate at 20 ug/ml by Single Cell Potentials/electrophysiological technique (reference value: 22 +/- 5 BPM); assay type: functional, Canis lupus familiaris
[15] = Toxicity in ip dosed ICR mouse assessed as acute mortality; assay type: organism-based; settings: in vivo
In short: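 Male ICR mice, 28-35 days old (av wt 26 g), in groups of ten per dose level, given drug ip. Deaths recorded at 10, 15, 30, 60, 120 and 210 min after injection to set acute mortality.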

[16] = Therapeutic index, ratio of LD50 for ICR mouse assessed as acute mortality to ED50 for protection against chloroform-induced ventricular fibrillation in ICR mouse; assay type: organism-based, Cardiac ventricle; settings: in vivo, read-out: Ratio LD50/ED50
In short: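 Male ICR mice, 28-35 days old, dosed ip. For ED50, 8 mice per dose went into a chloroform jar 10 min after dosing and were kept there until breathing stopped; mice with no intermittent or continuous ventricular fibrillation counted as protected. ED50 was derived by Litchfield-Wilcoxon. LD50 came from acute mortality in 10 mice per dose. Index reported as LD50/ED50.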

[17] = Antiarrhythmic activity in mongrel dog Purkinje fiber assessed as maximum diastolic potential at 5 ug/ml (reference value: -93 +/- 2 mV) by Single Cell Potentials/electrophysiological technique; assay type: functional, Canis lupus familiaris
[18] = Antiarrhythmic activity in mongrel dog Purkinje fiber assessed as maximum diastolic potential at 20 ug/ml (reference value: -93 +/- 2 mV) by Single Cell Potentials/electrophysiological technique; assay type: functional, Canis lupus familiaris
[19] = Antiarrhythmic activity in mongrel dog Purkinje fiber assessed as action potential at 5 ug/ml (reference value: 127 +/- 2 mV) by Single Cell Potentials/electrophysiological technique; assay type: functional, Canis lupus familiaris
[20] = Antiarrhythmic activity in mongrel dog Purkinje fiber assessed as action potential at 20 ug/ml (reference value: 128 +/- 3 mV) by Single Cell Potentials/electrophysiological technique; assay type: functional, Canis lupus familiaris
Plasma [21] = assay: Drug metabolism in mongrel dog assessed as p-hydroxy-N-(2-diethylaminoethyl)benzamide level in plasma; assay type: ADME, cell-free, Canis lupus familiaris
In short: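 Dog plasma sampled when infusion ended. Extracted with NaCl and internal standard and run on TLC (benzene/28% ammonia/acetone/dioxane 5:8:80:5). Quantified by reflectance densitometry, 260-nm illumination, as fluorescence quenching. Peak areas read against standard curves, linear over 0.1-0.8 µg per plate.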

Plasma [22] = assay: Plasma concentration in mongrel dog at 59 +/- 25 mg/kg, iv; assay type: ADME, organism-based, Canis lupus familiaris; set-up: route intravenous; settings: in vivo
In short: (§2)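 Plasma withdrawn from each aconitine-treated dog when iv infusion was discontinued; drug measured by TLC densitometry.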

Canis familiaris [23] = assay: Antiarrhythmic activity in aconitine-induced mongrel dog arrhythmic model assessed as atrial rate measured at end of infusion at 59 +/- 25 mg/kg, iv; assay type: functional, Canis lupus familiaris, Heart
Canis familiaris [24] = assay: Antiarrhythmic activity in aconitine-induced mongrel dog arrhythmic model assessed as decrease in ventricular rate measured at end of infusion at 59 +/- 25 mg/kg, iv (reference value: 205 +/- 65 BPM); assay type: functional, Canis lupus familiaris, Heart
Canis familiaris [25] = assay: Antiarrhythmic activity in aconitine-induced mongrel dog arrhythmic model assessed as mean arterial blood pressure measured at end of infusion at 48 +/- 38 mg/kg, iv (reference value: 70 +/- 8 mmHg); assay type: functional, Canis lupus familiaris, Artery
Canis familiaris [26] = assay: Antiarrhythmic activity in aconitine-induced mongrel dog arrhythmic model assessed as atrial rate at 48 +/- 38 mg/kg, iv after 17 +/- 16 mins from end of infusion; assay type: functional, Canis lupus familiaris, Heart
Canis familiaris [27] = assay: Antiarrhythmic activity in aconitine-induced mongrel dog arrhythmic model assessed as decrease in ventricular rate rate at 48 +/- 38 mg/kg, iv after 17 +/- 16 mins from end of infusion (reference value: 205 +/- 65 BPM); assay type: functional, Canis lupus familiaris, Heart
[28] = Antiarrhythmic activity in mongrel dog Purkinje fiber assessed as rate of phase 0 depolarization (dV/dt) at 10 ug/ml by Single Cell Potentials/electrophysiological technique (reference value: 491 +/- 40 V/s); assay type: functional, Canis lupus familiaris
[29] = Antiarrhythmic activity in mongrel dog Purkinje fiber assessed as rate of phase 0 depolarization (dV/dt) at 20 ug/ml by Single Cell Potentials/electrophysiological technique (reference value: 474 +/- 57 V/s); assay type: functional, Canis lupus familiaris
[30] = Antiarrhythmic activity in mongrel dog Purkinje fiber assessed as 50% repolarization time at 10 ug/ml by Single Cell Potentials/electrophysiological technique (reference value: 244 +/- 15 ms); assay type: functional, Canis lupus familiaris
[31] = Antiarrhythmic activity in mongrel dog Purkinje fiber assessed as 50% repolarization time at 20 ug/ml by Single Cell Potentials/electrophysiological technique (reference value: 223 +/- 11 ms); assay type: functional, Canis lupus familiaris
[32] = Antiarrhythmic activity in mongrel dog Purkinje fiber assessed as 90% repolarization time at 10 ug/ml by Single Cell Potentials/electrophysiological technique (reference value: 274 +/- 30 ms); assay type: functional, Canis lupus familiaris
[33] = Antiarrhythmic activity in mongrel dog Purkinje fiber assessed as 90% repolarization time at 20 ug/ml by Single Cell Potentials/electrophysiological technique (reference value: 284 +/- 12 ms); assay type: functional, Canis lupus familiaris
[34] = Antiarrhythmic activity in mongrel dog Purkinje fiber assessed as spontaneous intrinsic rate at 10 ug/ml by Single Cell Potentials/electrophysiological technique (reference value: 33 +/- 5 BPM); assay type: functional, Canis lupus familiaris
[35] = Antiarrhythmic activity in mongrel dog Purkinje fiber assessed as spontaneous intrinsic rate at 20 ug/ml by Single Cell Potentials/electrophysiological technique (reference value: 35 +/- 7 BPM); assay type: functional, Canis lupus familiaris
Plasma [36] = assay: Plasma concentration in mongrel dog at 48 +/- 38 mg/kg, iv; assay type: ADME, organism-based, Canis lupus familiaris; set-up: route intravenous; settings: in vivo; in short: as §2
Canis familiaris [37] = assay: Antiarrhythmic activity in aconitine-induced mongrel dog arrhythmic model assessed as atrial rate measured at end of infusion at 48 +/- 38 mg/kg, iv; assay type: functional, Canis lupus familiaris, Heart
Canis familiaris [38] = assay: Antiarrhythmic activity in aconitine-induced mongrel dog arrhythmic model assessed as decrease in ventricular rate rate measured at end of infusion at 48 +/- 38 mg/kg, iv (reference value: 205 +/- 65 BPM); assay type: functional, Canis lupus familiaris, Heart
Canis familiaris [39] = assay: Antiarrhythmic activity in aconitine-induced mongrel dog arrhythmic model assessed as decrease in ventricular rate rate measured at end of infusion at 50 +/- 24 mg/kg, iv (reference value: 205 +/- 65 BPM); assay type: functional, Canis lupus familiaris, Heart
Canis familiaris [40] = assay: Antiarrhythmic activity in aconitine-induced mongrel dog arrhythmic model assessed as mean arterial blood pressure measured at end of infusion at 50 +/- 24 mg/kg, iv (reference value: 70 +/- 8 mmHg); assay type: functional, Canis lupus familiaris, Artery
Canis familiaris [41] = assay: Antiarrhythmic activity in aconitine-induced mongrel dog arrhythmic model assessed as atrial rate at 50 +/- 24 mg/kg, iv after 20 +/- 3 mins from end of infusion; assay type: functional, Canis lupus familiaris, Heart
Canis familiaris [42] = assay: Antiarrhythmic activity in aconitine-induced mongrel dog arrhythmic model assessed as decrease in ventricular rate rate at 50 +/- 24 mg/kg, iv after 20 +/- 3 mins from end of infusion (reference value: 205 +/- 65 BPM); assay type: functional, Canis lupus familiaris, Heart
Plasma [43] = assay: Drug metabolism in mongrel dog assessed as ester of p-acetoxy-N-(2-diethylaminoethyl)benzamide level in plasma; assay type: ADME, cell-free, Canis lupus familiaris
In short: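 Dog plasma taken at end of infusion was extracted as for the phenol but without internal standard. Spotted on silica gel F254 TLC, developed with acetone-methanol (1:1), and quantified by densitometry.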

[44] = Stability in human plasma assessed as hydrolysis at 20 ug/ml after 5 mins at room temperature; assay type: ADME, cell-free; settings: read-out: Drug degradation
In short: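 Ester at 20 µg/ml held in fresh human plasma for 5 min at room temperature. Comparison conditions: plasma plus 10^-5 M physostigmine, and saline. Standards extracted and measured by TLC densitometry.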

Plasma [45] = assay: Plasma concentration in mongrel dog at 50 +/- 24 mg/kg, iv; assay type: ADME, organism-based, Canis lupus familiaris; set-up: route intravenous; settings: in vivo; in short: as §2
Canis familiaris [46] = assay: Antiarrhythmic activity in aconitine-induced mongrel dog arrhythmic model assessed as atrial rate measured at end of infusion at 50 +/- 24 mg/kg, iv; assay type: functional, Canis lupus familiaris, Heart

CCN(CC)CCNC(=O)c1ccc(NC(C)=O)cc1.Cl [ACECAINIDE HYDROCHLORIDE]
ED50 (Mus musculus [1]): 110 mg/kg

CCN(CC)CCNC(=O)c1ccccc1
Activity (Mus musculus [2]; Heart): inactive
Activity (Mus musculus [3]): inactive

CCN(CC)CCNC(=O)c1ccc(O)cc1.Cl
Activity (Canis familiaris [4]): 64 mmHg
Activity (Canis familiaris [5]): 278 bpm
Activity (Canis familiaris [6]): 160 bpm
Activity [7]: 396 V/s
Activity [8]: 423 V/s
Time [9]: 250 ms
Time [10]: 280 ms
Time [11]: 344 ms
Time [12]: 381 ms
Activity [13]: 20 bpm
Activity [14]: 16 bpm
ED50 (Mus musculus [1]): 157 mg/kg
LD50 [15]: 335 mg/kg
selectivity ratio [16]: 2.1
Activity [17]: -95 mV
Activity [18]: -94 mV
Activity [19]: 127 mV
Activity [20]: 126 mV
Drug metabolism (Plasma [21]): 97 µg/mL
Cp (Plasma [22]): 137 µg/mL
Activity (Canis familiaris [23]): 210 bpm
Activity (Canis familiaris [24]): 197 bpm

CCN(CC)CCNC(=O)c1ccc(N)cc1.Cl [PROCAINAMIDE HYDROCHLORIDE]
Activity (Canis familiaris [25]): 68 mmHg
Activity (Canis familiaris [26]): 283 bpm
Activity (Canis familiaris [27]): 215 bpm
Activity [28]: 421 V/s
Activity [29]: 411 V/s
Time [30]: 265 ms
Time [31]: 239 ms
Time [32]: 334 ms
Time [33]: 316 ms
Activity [34]: 24 bpm
Activity [35]: 23 bpm
ED50 (Mus musculus [1]): 137 mg/kg
LD50 [15]: 255 mg/kg
selectivity ratio [16]: 1.8
Cp (Plasma [36]): 118 µg/mL
Activity (Canis familiaris [37]): 225 bpm
Activity (Canis familiaris [38]): 203 bpm

CCN(CC)CCNC(=O)c1ccc([N+](=O)[O-])cc1.Cl
Activity (Mus musculus [2]; dose mg/kg 233-240, route intraperitoneal): 38%

CCN(CC)CCNC(=O)c1ccc(OC(C)=O)cc1.Cl
Activity (Canis familiaris [39]): 173 bpm
Activity (Canis familiaris [40]): 70 mmHg
Activity (Canis familiaris [41]): 373 bpm
Activity (Canis familiaris [42]): 183 bpm
Drug metabolism (Plasma [43]): < 0.5 µg/mL
metabolised at 5 min, 20 ug/ml [44]: 60%
Cp (Plasma [45]): < 0.5 µg/mL
Activity (Canis familiaris [46]): 173 bpm
